Results as given in ChEMBL document CHEMBL1821666, “Anti-inflammatory principles from Cordyceps sinensis” (J Nat Prod, 2011).
In brackets after ≈: the same amount, converted by molar mass. Activity calls are given as the source filed them. The calls are words filed in the database; no cut-off is given here.

What was measured:
[1] = (§1) Anti-inflammatory activity in human neutrophils assessed as inhibition of FMLP/CB-induced superoxide anion generation; type: functional, cell-based; settings: Neutrophil
Method in brief: (§2)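 Human neutrophils were activated with FMLP plus cytochalasin B (FMLP/CB). IC50 is the concentration giving 50% inhibition of the response. Values are mean ± SEM, n = 3–4.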

[2] = Antioxidant activity assessed DPPH scavenging activity at 500 uM; type: functional
Method in brief: (§3)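 DPPH free-radical scavenging was measured in a cell-free system, with IC50 determined. Constituents were also screened at 500 μM.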

[3] = (§4) Anti-inflammatory activity in human neutrophils assessed as inhibition of FMLP/CB-induced elastase release; type: functional, cell-based; settings: Neutrophil; method in brief: as §2
[4] = Anti-inflammatory activity in human neutrophils assessed as inhibition of FMLP/CB-induced elastase release at 10 ug/mL; type: functional; settings: Neutrophil
Method in brief: (§5)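 Human neutrophils were activated with FMLP/CB. Percentage inhibition of the response was measured with samples at 10 μg/mL. Values are mean ± SEM, n = 3–4, and significance was tested against the control value.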

[5] = Anti-inflammatory activity in human neutrophils assessed as inhibition of FMLP/CB-induced superoxide anion generation at 10 ug/mL; type: functional; settings: Neutrophil; method in brief: as §5
[6] = Antioxidant activity assessed DPPH scavenging activity; type: functional; method in brief: as §3
Neutrophil [7] = assay: as §1; type: functional, cell-based; method in brief: as §2
Neutrophil [8] = assay: as §4; type: functional, cell-based; method in brief: as §2

Structure (SMILES)	inhibition [2]	further results
O=c1c(-c2ccc(O)cc2)coc2cc(O)ccc12 [DAIDZEIN]	inactive	IC50 [1]: 6.19 µg/mL (≈ 24.3 µM)
COc1ccc2c(c1)c(CC(=O)O)c(C)n2C(=O)c1ccc(Cl)cc1 [INDOMETHACIN]	inactive	IC50 [1]: 38.3 µg/mL (≈ 107 µM); IC50 [3]: 32 µg/mL (≈ 89.4 µM)
O=C1C[C@H](O)[C@@H](CO)O1	inactive	–
COc1cc(/C=C/C(=O)O[C@H]2CC[C@]34C[C@]35CC[C@]3(C)[C@@H]([C@H](C)CCC=C(C)C)CC[C@@]3(C)[C@@H]5CC[C@H]4C2(C)C)ccc1O [GAMMA ORYZANOL]	inactive	inhibition at 10 µg/mL [4]: 41.6%; inhibition at 10 µg/mL [5]: 28.2%
CC(C)[C@@H](C)/C=C/[C@@H](C)[C@H]1CC[C@H]2C3=CC=C4C[C@@H](O[C@@H]5O[C@H](CO)[C@@H](O)[C@H](O)[C@H]5O)CC[C@]4(C)[C@H]3CC[C@]12C	inactive	IC50 [1]: 5.42 µg/mL (≈ 9.7 µM); IC50 [3]: 5.62 µg/mL (≈ 10.1 µM)
CC(C)[C@@H]1NC(=O)[C@@H]2CCCN2C1=O	inactive	–
O=C1O[C@H]([C@@H](O)CO)C(O)=C1O [ASCORBIC ACID]	–	IC50 [6]: 38.6 µM
OCc1ccc(-c2nccc3c2[nH]c2ccccc23)o1 [PERLOLYRIN]	inactive	inhibition (Neutrophil [7]): Dose-dependent effect; IC50 [1]: 0.45 µg/mL (≈ 1.7 µM); inhibition (Neutrophil [8]): Dose-dependent effect; IC50 [3]: 1.68 µg/mL (≈ 6.36 µM)
O=C1N[C@@H](Cc2ccccc2)C(=O)N2CCC[C@@H]12	inactive	–
O=C(O)c1cc2c([nH]c3ccccc32)c(-c2ccc(CO)o2)n1	inactive	–
O=C(O)c1ccco1	inactive	–
CC(C)C[C@@H]1NC(=O)[C@@H]2CC[C@@H](O)N2C1=O	inactive	–
O=c1c(-c2ccc(O)c(O)c2)coc2cc(O)ccc12	–	IC50 [6]: 32 µM
Cc1occc(=O)c1O	inactive	–
O=C1N[C@@H](Cc2ccc(O)cc2)C(=O)N2CCC[C@@H]12	inactive	–
